Test results from article PMC11837772 (RSC Advances, 2025).
“Also recorded” adds a separate entry of the source. Like-named read-outs stand apart in the source and are kept apart here.

Tests used:
[1] = tested on: intracellular L. donovani amastigotes; assay: Intracellular amastigotes assay in infected macrophages; format: cell-based, Leishmania donovani; settings: for Percentage Reductions (%) in intracellular amastigotes: 72 h; for SI (selectivity index): CC50 (THP-1) / IC50 (intracellular amastigotes)
Outline: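 Macrophages (5 × 10^4 per chamber) adhered 2 h at 37 °C in 5% CO2, were washed with serum-free RPMI, then infected overnight with metacyclic L. donovani at 10:1 in complete RPMI 1640. Free promastigotes were washed off after 24 h, and test compound was added in duplicate for 72 h at 37 °C in 5% CO2. Giemsa-stained amastigotes per 100 macrophages were counted and expressed as a percentage of the untreated control mean.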

[2] = tested on: L. donovani promastigotes; assay: Cellular morphological alteration of promastigotes; format: cell-based, Leishmania donovani; settings: 48 hours, contrast microscope 40× objective
Outline: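 Exponential-phase promastigotes (grown at 26 °C in M199 with 10% heat-inactivated FBS) at 2 × 10^6 cells per mL were incubated without or with test compound or reference drug at 1 μM for 48 h. Cell shape was examined by contrast/light microscopy (40× objective) at 0 and 48 h and scored for programmed-cell-death-type morphology.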

[3] = tested on: THP-1 human monocytic cells; assay: Cytotoxicity assay; format: cell-based; settings: for Log CC50 / CC50: THP-1 human monocytic cells, 72 h, MTT; for CC50: unit printed in Table 5 only
Outline: (§1)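 THP-1 cells in RPMI with 10% FBS were seeded at 1 × 10^6 cells per mL and held 24 h at 37 °C in humidified CO2. Medium was then replaced with test compound or standard at 100, 50, 25, 12.5 and 6.25 μM for 72 h. Viability was read by MTT (0.5 mg mL−1, 4 h, 37 °C), with formazan dissolved in DMSO and absorbance at 570 nm.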

Cytotoxicity assay = format: cell-based, human; settings: human, THP-1 human monocytic cells, pH 7.4, Log CC50, THP-1 human monocytic cells, 72 h, MTT
Outline: as §1

[4] = tested on: L. donovani promastigotes; assay: IC50 from dose-dependent anti-promastigote activity; format: cell-based, Leishmania donovani; settings: 72 h, read-out: IC50 against L. donovani promastigotes
Outline: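 Log-phase promastigotes (26 °C, M199 with 10% heat-inactivated FBS) were exposed to graded concentrations of test compound, and viability was read by MTT. Percentage viability was calculated as treated/untreated mean × 100. IC50 was extrapolated from the % viability versus concentration plot, from triplicate experiments as mean ± SEM.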

[5] = tested on: L. donovani promastigotes; assay: Primary screening against L. donovani promastigotes; format: cell-based; settings: Leishmania donovani, 48 h, read-out: % inhibition (48 h)
Outline: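 Promastigotes at 2 × 10^6 cells per mL in RPMI at 26 °C were given test compound at 100 μM, with DMSO (0.2%) as solvent, an amphotericin B reference and a medium-only control. Viability was read by MTT and expressed as % inhibition.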

papain = target: T1, papain (Carica papaya, UniProt P00784); assay: In vitro cysteine protease inhibition assay; format: biochemical
T1 sequence (P00784 134-345): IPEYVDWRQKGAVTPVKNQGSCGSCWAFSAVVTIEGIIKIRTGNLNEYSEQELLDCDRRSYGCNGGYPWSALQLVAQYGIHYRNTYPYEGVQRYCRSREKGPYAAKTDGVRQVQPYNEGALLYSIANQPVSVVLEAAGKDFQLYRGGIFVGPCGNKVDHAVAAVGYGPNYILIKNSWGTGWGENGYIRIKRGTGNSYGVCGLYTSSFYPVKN
Outline: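 Papain was run in activation buffer of sodium acetate (pH 5.5), 8 mM DTT and 4 mM EDTA, with papain […], 10 μM Bz-Arg-AMC and inhibitor at 0–32 μM (dissolved in DMSO). AMC release was followed by fluorescence (excitation 345 nm, emission 440 nm) for 120 min. IC50 came from the straight-line fit of % residual activity versus log[inhibitor].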

SARS-CoV-2 3CL protease = settings: read-out: IC50 against SARS-CoV-2 3CL protease; cited from earlier work
L. donovani = settings: read-out: IC50 against L. donovani; ref Ahmed H. E. Hassan and his team; cited from earlier work
[6] = preliminary cytotoxicity assessments; ref Ahmed H. E. Hassan and his team; cited from earlier work
[7] = serial dilutions starting at 25 μM, MTT

Molecule: CC/C(=C\c1ccc(OCC(=O)NC(Cc2ccccc2)C(=O)N2CCOCC2)cc1)[N+](=O)[O-] (stereo not drawn) [14a, (E)-N-(1-Morpholino-1-oxo-3-phenylpropan-2-yl)-2-(4-(2-nitrobut-1-en-1-yl)phenoxy)acetamide]
- Percentage Reductions (%) in intracellular amastigotes ([1]; 3.125 μM): 37.2%
- Percentage Reductions (%) in intracellular amastigotes ([1]; 6.25 μM): 44.1%
- Percentage Reductions (%) in intracellular amastigotes ([1]; 12.5 μM): 57.5%
- SI (selectivity index) [1]: 3.55
- morphological changes of treated promastigotes [2]: notable morphological alterations
- cytotoxicity to mammalian macrophages ([3]; even at a concentration of 28 μM): negligible cytotoxicity; also recorded: insignificant cytotoxicity
- CC50 at 72 h (Cytotoxicity assay): 28.7 µM
- IC50 ([4]; Leishmania donovani): 11.9 µM
- inhibition at 100 µM [5]: 84.8%
- IC50 (papain): 9.63 ± 0.28 µM

Molecule: CC/C(=C\c1ccc(OCC(=O)N[C@@H](Cc2ccccc2)C(=O)NCC(=O)OC)cc1)[N+](=O)[O-] [14i, Methyl (E)-(2-(4-(2-nitrobut-1-en-1-yl)phenoxy)acetyl)phenylalanylglycinate]
- CC50 at 72 h (Cytotoxicity assay): 5.15 µM
- IC50 ([4]; Leishmania donovani): 5.3 µM
- inhibition at 100 µM [5]: 84.5%

Molecule: CC/C(=C\c1ccc(OCC(=O)N[C@@H](Cc2c[nH]c3ccccc23)C(=O)N[C@@H](C)C(=O)OC)cc1)[N+](=O)[O-] [14j, Methyl (E)-(2-(4-(2-nitrobut-1-en-1-yl)phenoxy)acetyl)tryptophylalaninate]
- inhibition at 100 µM [5]: 65.5%

Molecule: CC/C(=C\c1ccc(OCC(=O)N[C@@H](Cc2ccccc2)C(=O)N[C@@H](C)C(=O)OC)cc1)[N+](=O)[O-] [14k, Methyl (E)-(2-(4-(2-nitrobut-1-en-1-yl)phenoxy)acetyl)phenylalanylalaninate]
- inhibition at 100 µM [5]: 54.8%

Molecule: C[C@@H]1[C@H](O)[C@@H](C)/C=C/C=C/C=C/C=C/C=C/C=C/C=C/[C@H](O[C@@H]2O[C@H](C)[C@@H](O)[C@H](N)[C@@H]2O)C[C@@H]2O[C@](O)(C[C@@H](O)C[C@@H](O)[C@H](O)CC[C@@H](O)C[C@@H](O)CC(=O)O[C@H]1C)C[C@H](O)[C@H]2C(=O)O [AmphoB, Amphotericin B, reference compound]
- Percentage Reductions (%) in intracellular amastigotes ([1]; 3.125 μM): 52.3%
- Percentage Reductions (%) in intracellular amastigotes ([1]; 6.25 μM): 63.2%
- Percentage Reductions (%) in intracellular amastigotes ([1]; 12.5 μM): 85.5%
- SI (selectivity index) [1]: 3.48
- IC50 ([4]; Leishmania donovani): 3.07 µM
- inhibition at 100 µM [5]: 78.5%

Molecule: O=[N+]([O-])C=Cc1ccc([N+](=O)[O-])cc1 [compound 2, 4-nitro-β-nitrostyrene]
- IC50 (SARS-CoV-2 3CL protease): 0.73 µM

Molecule: CCCCCCCC/C=C\CCCCCCCCCCCCOP(=O)([O-])OCC[N+](C)(C)C [erufosine]
- IC50 (L. donovani): 9.8 µM
- CC50 [6]: 19.4 µM

Molecule: (E)-1-(2-(Morpholine-4-carbonyl)pyrrolidin-1-yl)-2-(4-(2-nitrobut-1-en-1-yl)phenoxy) ethan-1-one [14b]
- Log CC50 [3]: 0.7734
- CC50 [3]: 5.93 µM
- IC50 [4, 7]: 16.8 µM

Molecule: (E)-2-(4-(2-Nitrobut-1-en-1-yl)phenoxy)-1-(2-(thiomorpholine-4-carbonyl)pyrrolidin-1-yl)ethan-1-one [14d]
- Log CC50 [3]: 0.5025
- CC50 [3]: 3.18 µM
- IC50 [4, 7]: 7.56 µM

Molecule: (E)-2-(4-(2-Nitrobut-1-en-1-yl)phenoxy)-N-(1-oxo-3-phenyl-1-thiomorpholinopropan-2-yl)acetamide [14c]
- Log CC50 [3]: 0.5684
- CC50 [3]: 3.7 µM
- IC50 [4, 7]: 7.24 µM

Molecule: Methyl (E)-(2-(1H-indol-3-yl)-2-(2-(4-(2-nitrobut-1-en-1-yl)phenoxy)acetamido)acetyl)valinate [14h]
- Log CC50 [3]: 1.109
- CC50 [3]: 12.9 µM
- IC50 [4, 7]: 10 µM
